Laboratory results from ChEMBL document CHEMBL3352115, “Discovery of APD334: Design of a Clinical Stage Functional Antagonist of the Sphingosine-1-phosphate-1 Receptor” (ACS Med Chem Lett, 2014).
Activity calls are given as the source filed them. The calls are words filed in the database; no cut-off is given here.

How the values were obtained:
[1] = biological target: Sphingosine 1-phosphate receptor 1 (Macaca mulatta, UniProt H9EUW9); assay: Agonist activity at monkey S1P1 receptor assessed as cAMP accumulation by HTRF assay; type: functional
Sphingosine 1-phosphate receptor 1 (Macaca mulatta, UniProt H9EUW9), sequence (H9EUW9 whole entry): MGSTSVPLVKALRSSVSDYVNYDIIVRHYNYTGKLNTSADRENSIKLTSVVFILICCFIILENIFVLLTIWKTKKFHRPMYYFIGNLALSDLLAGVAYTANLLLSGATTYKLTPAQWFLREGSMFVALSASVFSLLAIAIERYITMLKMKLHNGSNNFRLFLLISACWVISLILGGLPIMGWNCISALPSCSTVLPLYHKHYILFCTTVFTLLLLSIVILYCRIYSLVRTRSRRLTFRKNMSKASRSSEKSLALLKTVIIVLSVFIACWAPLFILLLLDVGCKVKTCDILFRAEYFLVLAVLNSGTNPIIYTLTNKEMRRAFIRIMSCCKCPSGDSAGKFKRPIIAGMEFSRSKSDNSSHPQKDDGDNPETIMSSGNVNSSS
How it was run: (§1)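 HTRF cyclase (cAMP) functional assay at S1P1 of each species; EC50 taken as mean of three or more replicates; efficacy given as % agonism relative to S1P.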

Cytochrome P450 2C19 = Cytochrome P450 2C19 (Homo sapiens, UniProt P33261); assay: Inhibition of CYP2C19 (unknown origin); type: ADME
Cytochrome P450 2C19, sequence (P33261 whole entry): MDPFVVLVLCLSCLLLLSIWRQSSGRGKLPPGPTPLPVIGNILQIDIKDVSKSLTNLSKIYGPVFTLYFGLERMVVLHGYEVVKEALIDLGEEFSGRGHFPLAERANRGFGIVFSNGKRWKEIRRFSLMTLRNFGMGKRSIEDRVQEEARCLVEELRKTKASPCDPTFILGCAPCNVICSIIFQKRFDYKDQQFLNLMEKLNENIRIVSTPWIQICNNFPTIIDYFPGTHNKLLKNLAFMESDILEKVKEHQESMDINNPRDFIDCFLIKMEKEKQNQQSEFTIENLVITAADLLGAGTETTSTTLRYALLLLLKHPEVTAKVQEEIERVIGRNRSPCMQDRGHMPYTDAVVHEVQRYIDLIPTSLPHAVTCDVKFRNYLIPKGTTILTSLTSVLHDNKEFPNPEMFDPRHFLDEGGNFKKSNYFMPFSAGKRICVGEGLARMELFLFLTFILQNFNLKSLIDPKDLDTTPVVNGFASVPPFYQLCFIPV

Salmonella typhimurium = assay: Genotoxicity in Salmonella typhimurium in absence of rat liver S9 fraction by Ames bacterial reverse mutation assay; type: toxicity, organism-based; settings: salmonella enterica subsp. enterica serovar typhimurium
Cytochrome P450 2D6 = Cytochrome P450 2D6 (Homo sapiens, UniProt P10635); assay: Inhibition of CYP2D6 (unknown origin); type: ADME
Cytochrome P450 2D6, sequence (P10635 whole entry): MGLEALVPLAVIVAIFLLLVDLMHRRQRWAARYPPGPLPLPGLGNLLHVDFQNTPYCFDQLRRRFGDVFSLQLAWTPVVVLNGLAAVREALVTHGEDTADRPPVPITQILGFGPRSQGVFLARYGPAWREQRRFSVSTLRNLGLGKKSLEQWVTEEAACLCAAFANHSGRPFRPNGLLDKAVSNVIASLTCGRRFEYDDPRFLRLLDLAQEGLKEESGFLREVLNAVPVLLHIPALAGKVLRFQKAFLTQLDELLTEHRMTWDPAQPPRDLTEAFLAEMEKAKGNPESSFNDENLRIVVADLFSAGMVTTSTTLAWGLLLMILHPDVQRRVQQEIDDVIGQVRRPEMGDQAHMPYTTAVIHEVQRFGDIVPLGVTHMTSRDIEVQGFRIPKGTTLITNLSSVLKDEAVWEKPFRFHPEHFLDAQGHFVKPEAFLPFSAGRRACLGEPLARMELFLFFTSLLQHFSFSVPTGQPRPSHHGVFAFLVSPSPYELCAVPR

Cytochrome P450 2C9 = Cytochrome P450 2C9 (Homo sapiens, UniProt P11712); assay: Inhibition of CYP2C9 (unknown origin); type: ADME
Cytochrome P450 2C9, sequence (P11712 whole entry): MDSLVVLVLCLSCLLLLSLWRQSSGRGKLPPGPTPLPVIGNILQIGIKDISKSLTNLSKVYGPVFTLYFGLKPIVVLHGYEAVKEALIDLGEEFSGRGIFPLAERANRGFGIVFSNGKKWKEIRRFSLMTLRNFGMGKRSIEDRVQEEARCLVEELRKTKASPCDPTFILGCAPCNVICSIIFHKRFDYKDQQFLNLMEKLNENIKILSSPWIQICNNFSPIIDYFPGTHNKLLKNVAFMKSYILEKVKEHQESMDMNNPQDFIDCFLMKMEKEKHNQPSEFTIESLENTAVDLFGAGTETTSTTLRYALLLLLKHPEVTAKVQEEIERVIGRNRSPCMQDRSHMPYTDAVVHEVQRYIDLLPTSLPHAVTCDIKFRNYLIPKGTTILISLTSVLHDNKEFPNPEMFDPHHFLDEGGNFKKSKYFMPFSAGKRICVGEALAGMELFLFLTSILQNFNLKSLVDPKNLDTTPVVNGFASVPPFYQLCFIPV

Rattus norvegicus [2] = assay: Induction of body weight regain in Lewis rat collagen-induced arthritis model at 1 mg/kg, po qd measured on day 17 (reference value: 160.3 +/- 2.3 g); type: functional
Rattus norvegicus [3] = assay: Toxicity in Sprague-Dawley rat assessed as mortality at 1000 mg/kg during 14 day repeat dose study; type: organism-based; set-up: dose 1000 mg/kg; settings: in vivo, 336 h
How it was run: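 14-day repeat-dose rat toxicity study with dose groups of 30, 100, 300 and 1000 mg/kg; animals monitored for tolerability, mortality and CNS clinical signs.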

[4] = biological target: Sphingosine 1-phosphate receptor 1 (Rattus norvegicus, UniProt P48303); assay: Agonist activity at rat S1P1 receptor assessed as cAMP accumulation by HTRF assay; type: functional; how it was run: as §1
Sphingosine 1-phosphate receptor 1 (Rattus norvegicus, UniProt P48303), sequence (P48303 whole entry): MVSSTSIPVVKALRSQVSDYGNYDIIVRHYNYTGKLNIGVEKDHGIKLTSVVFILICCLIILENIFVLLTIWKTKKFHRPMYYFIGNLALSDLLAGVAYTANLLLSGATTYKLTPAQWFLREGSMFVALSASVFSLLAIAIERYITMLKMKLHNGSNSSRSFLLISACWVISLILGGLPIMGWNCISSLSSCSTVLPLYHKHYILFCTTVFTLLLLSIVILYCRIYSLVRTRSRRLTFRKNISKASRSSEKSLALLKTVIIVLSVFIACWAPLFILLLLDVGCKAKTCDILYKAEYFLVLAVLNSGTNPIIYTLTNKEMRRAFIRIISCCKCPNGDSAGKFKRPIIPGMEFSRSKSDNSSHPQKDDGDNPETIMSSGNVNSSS

Cytochrome P450 1A2 = Cytochrome P450 1A2 (Homo sapiens, UniProt P05177); assay: Inhibition of CYP1A2 (unknown origin); type: ADME
Cytochrome P450 1A2, sequence (P05177 whole entry): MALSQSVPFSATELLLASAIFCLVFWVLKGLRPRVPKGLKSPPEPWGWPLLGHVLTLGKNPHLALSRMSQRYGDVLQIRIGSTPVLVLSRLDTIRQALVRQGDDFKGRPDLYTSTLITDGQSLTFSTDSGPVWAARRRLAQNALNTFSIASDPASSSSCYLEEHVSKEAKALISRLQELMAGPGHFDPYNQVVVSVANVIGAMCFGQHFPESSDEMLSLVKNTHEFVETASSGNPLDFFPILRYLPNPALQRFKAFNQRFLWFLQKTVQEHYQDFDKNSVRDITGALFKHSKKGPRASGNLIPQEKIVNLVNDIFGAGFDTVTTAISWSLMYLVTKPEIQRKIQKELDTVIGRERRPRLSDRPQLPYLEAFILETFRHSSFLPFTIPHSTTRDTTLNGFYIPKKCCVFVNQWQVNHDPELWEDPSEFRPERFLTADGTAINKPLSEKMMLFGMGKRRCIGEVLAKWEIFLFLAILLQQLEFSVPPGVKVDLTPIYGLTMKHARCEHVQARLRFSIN

[5] = AUC (0 to infinity) in rat at 1 mg/kg, iv or 1 mg/kg, po; type: ADME, organism-based; settings: plasma
How it was run: (§2)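 Preclinical iv/po PK; amorphous free acid dosed orally as a suspension in 0.5% methyl cellulose; clearance and Vss from intravenous administration.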

[6] = biological target: Sphingosine 1-phosphate receptor 1 (Rattus norvegicus) (UniProt P48303); assay: Agonist activity at rat S1P1 receptor assessed as cAMP accumulation by HTRF assay relative to S1P; type: functional; how it was run: as §1
Sphingosine 1-phosphate receptor 1 (Rattus norvegicus), sequence (P48303 whole entry): as the sequence (P48303 whole entry) above

[7] = Elimination half life in mouse at 1 mg/kg, po; type: ADME, organism-based; set-up: dose 1 mg/kg, route oral; settings: in vivo, read-out: beta t1/2 (converted); how it was run: as §2
[8] = Cmax in Sprague-Dawley rat at 300 mg/kg; type: ADME, organism-based; set-up: dose 300 mg/kg; settings: in vivo
How it was run: (§3)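 Sprague–Dawley rats dosed at 300 and 1000 mg/kg in a separate dose-proportionality exposure study; Cmax determined.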

[9] = Cmax in Sprague-Dawley rat at 1000 mg/kg; type: ADME, organism-based; set-up: dose 1000 mg/kg; settings: in vivo; how it was run: as §3
[10] = Oral bioavailability in dog at 3 mg/kg; type: ADME, organism-based, Canis lupus familiaris; settings: in vivo
Mus musculus [11] = assay: Reduction in disease severity in C57Bl/6 mouse experimental autoimmune encephalomyelitis model of multiple sclerosis at 3 mg/kg dosed once daily beginning on day 18 and continued to day 37; type: functional, organism-based; set-up: dose 3 mg/kg
How it was run: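 Female C57Bl/6 mice with MOG35–55-induced EAE; once-daily treatment started day 18 after severe disease onset and continued to day 37; vehicle 0.5% methylcellulose; clinical scoring.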

Rattus norvegicus [12] = assay: Effect on neurobehaviour in Sprague-Dawley rat up to 350 mg/kg; type: ADME, organism-based; set-up: dose 350 mg/kg; settings: in vivo
How it was run: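 CNS (neurobehavioral) and respiratory safety studies in SD rats, doses up to 350 mg/kg.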

Rattus norvegicus [13] = assay: Improvement histological parameters of knee and ankles in Lewis rat collagen-induced arthritis model at 1 mg/kg, po qd measured on day 17; type: functional, organism-based; set-up: dose 1 mg/kg; settings: Ankle/Knee
[14] = biological target: Sphingosine-1-phosphate receptor 1 (Canis lupus familiaris, UniProt W5VNF7); assay: Agonist activity at dog S1P1 receptor assessed as cAMP accumulation by HTRF assay; type: functional; how it was run: as §1
Sphingosine-1-phosphate receptor 1, sequence (W5VNF7 whole entry): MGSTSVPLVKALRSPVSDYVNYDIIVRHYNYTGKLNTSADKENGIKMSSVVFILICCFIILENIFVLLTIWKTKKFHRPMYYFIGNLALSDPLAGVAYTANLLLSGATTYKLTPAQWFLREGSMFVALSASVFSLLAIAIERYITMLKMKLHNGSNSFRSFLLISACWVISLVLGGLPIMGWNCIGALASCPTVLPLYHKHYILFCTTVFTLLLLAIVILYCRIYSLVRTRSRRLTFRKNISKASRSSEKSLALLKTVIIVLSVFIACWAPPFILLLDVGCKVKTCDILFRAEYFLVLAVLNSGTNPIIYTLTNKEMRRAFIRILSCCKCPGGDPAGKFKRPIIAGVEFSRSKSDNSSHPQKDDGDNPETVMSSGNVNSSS

[15] = biological target: T1, Sphingosine 1-phosphate receptor 1 (Homo sapiens, UniProt P21453); assay: Agonist activity at human S1P1 receptor assessed as cAMP accumulation by HTRF assay; type: functional; how it was run: as §1
T1 sequence (P21453 whole entry): as the sequence (H9EUW9 whole entry) above, with S3P, L12H, T37I, R41K, P189S, M241I, D365E counted along it

Rattus norvegicus [16] = assay: Improvement histological parameters of knee and ankles in Lewis rat collagen-induced arthritis model at 3 mg/kg, po qd measured on day 17; type: functional, organism-based; set-up: dose 3 mg/kg
[17] = Oral bioavailability in rat at 1 mg/kg; type: ADME, organism-based; settings: in vivo
[18] = Volume of distribution at steady state in rat at 1 mg/kg, iv; type: ADME, organism-based; set-up: dose 1 mg/kg, route intravenous; settings: in vivo, read-out: Vdss
[19] = Systemic clearance in monkey at 1 mg/kg, iv; type: ADME, organism-based, Macaca mulatta; set-up: dose 1 mg/kg, route intravenous; settings: rhesus monkey, in vivo
[20] = biological target: Sphingosine 1-phosphate receptor 3 (Homo sapiens, UniProt Q99500); assay: Agonist activity at human S1P3 receptor by beta-arrestin recruitment assay
Sphingosine 1-phosphate receptor 3, sequence (Q99500 whole entry): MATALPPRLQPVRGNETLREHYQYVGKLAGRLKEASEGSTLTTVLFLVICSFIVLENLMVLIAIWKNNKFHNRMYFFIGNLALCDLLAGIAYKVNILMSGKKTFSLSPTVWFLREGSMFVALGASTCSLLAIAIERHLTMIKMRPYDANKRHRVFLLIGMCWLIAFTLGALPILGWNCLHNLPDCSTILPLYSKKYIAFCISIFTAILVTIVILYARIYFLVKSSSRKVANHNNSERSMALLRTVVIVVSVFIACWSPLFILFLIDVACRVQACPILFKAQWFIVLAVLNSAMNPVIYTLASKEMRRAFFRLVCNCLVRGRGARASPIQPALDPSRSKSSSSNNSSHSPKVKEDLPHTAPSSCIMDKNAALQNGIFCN

[21] = Half life in dog liver microsomes; type: ADME, Canis lupus familiaris
How it was run: (§4)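 Stability on incubation with liver microsomes of each species; half-life reported.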

[22] = Ratio of drug level in brain to plasma of Sprague-Dawley rat at 14.5 ug/hr/kg dosed as constant infusion measured after 48 hrs; type: ADME, organism-based; settings: iv, read-out: BPR
How it was run: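 Male Sprague–Dawley rats given 48 h constant infusion at 14.5 μg/h/kg; brain and plasma concentrations measured at 48 h to give B/P ratio.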

Mus musculus [23] = assay: Reduction in peripheral lymphocyte count in orally dosed mouse measured after 24 hrs; type: ADME, organism-based
[24] = biological target: T1, Sphingosine 1-phosphate receptor 1; assay: Induction of internalization of HA-tagged human S1P1 receptor expressed in CHO cells; type: cell-based
How it was run: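 CHO cells expressing HA-tagged human S1P1; receptor internalization measured, IC50 derived.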

Rattus norvegicus [25] = assay: Systemic clearance in rat at 1 mg/kg, iv relative to liver blood flow; type: ADME, organism-based; set-up: dose 1 mg/kg, route intravenous; settings: in vivo
[26] = Systemic clearance in mouse at 1 mg/kg, iv; type: ADME, organism-based; set-up: dose 1 mg/kg, route intravenous; settings: in vivo
Mus musculus [27] = assay: Reduction in inflammatory foci in C57Bl/6 mouse experimental autoimmune encephalomyelitis model of multiple sclerosis at 3 mg/kg dosed once daily beginning on day 18 and continued to day 37 by immunofluorescent staining method; type: functional, organism-based; set-up: dose 3 mg/kg
How it was run: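 Therapeutic EAE in female C57Bl/6 mice, dosing from day 18; spinal cord and brain collected day 37; cerebellum sections immunostained for CD45 and CD3 with DAPI counterstain; inflammatory foci and infiltrating lymphocytes assessed.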

Canis familiaris = assay: Effect on ECG parameters in telemeterized dog up to 40 mg/kg; type: ADME, organism-based, Canis lupus familiaris; set-up: dose 40 mg/kg; settings: in vivo
How it was run: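 Telemeterized dogs dosed at levels up to 40 mg/kg; pulse pressure, heart rate, body temperature and ECG parameters monitored.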

[28] = Half life in rat liver microsomes; type: ADME; how it was run: as §4
[29] = biological target: Sphingosine 1-phosphate receptor 1 (Mus musculus, UniProt O08530); assay: Agonist activity at mouse S1P1 receptor assessed as cAMP accumulation by HTRF assay; type: functional; how it was run: as §1
Sphingosine 1-phosphate receptor 1 (Mus musculus, UniProt O08530), sequence (O08530 whole entry, the tested form may be a part): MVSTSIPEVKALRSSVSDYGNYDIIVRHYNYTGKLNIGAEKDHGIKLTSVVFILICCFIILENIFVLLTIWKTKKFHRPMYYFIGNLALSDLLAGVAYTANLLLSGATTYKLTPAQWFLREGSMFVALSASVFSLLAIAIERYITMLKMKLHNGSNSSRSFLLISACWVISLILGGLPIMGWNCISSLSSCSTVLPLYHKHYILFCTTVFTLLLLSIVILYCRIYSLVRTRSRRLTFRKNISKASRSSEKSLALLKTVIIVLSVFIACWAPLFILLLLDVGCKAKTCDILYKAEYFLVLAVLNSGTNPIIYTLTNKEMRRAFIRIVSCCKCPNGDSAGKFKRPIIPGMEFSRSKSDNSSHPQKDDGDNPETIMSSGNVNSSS

[30] = Ratio of plasma concentration in Sprague-Dawley rat at 14.5 ug/hr/kg dosed as constant infusion to IC50 for reduction in peripheral lymphocyte count in orally dosed rat; type: ADME, organism-based; settings: in vivo, po
How it was run: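 Male Sprague–Dawley rats received a 48 h constant infusion at 14.5 μg/h/kg, and plasma drug concentration was taken at the 48 h time point. […] The ratio is the 48 h plasma concentration divided by that IC50.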

[31] = AUC (0 to infinity) in dog at 1 mg/kg, iv or 3 mg/kg, po; type: ADME, organism-based, Canis lupus familiaris; settings: plasma; how it was run: as §2
[32] = AUC (0 to infinity) in mouse at 1 mg/kg, iv or 1 mg/kg, po; type: ADME, organism-based; settings: plasma; how it was run: as §2
[33] = Half life in human liver microsomes; type: ADME; how it was run: as §4

Question: What does the source list for `O=C(O)C[C@H]1CCc2c1[nH]c1ccc(OCc3ccc(C4CCCC4)c(C(F)(F)F)c3)cc21` [ETRASIMOD]?
Answer: EC50 [1]: 0.32 nM; IC50 (Cytochrome P450 2C19): > 50000 nM; Activity (Salmonella typhimurium): Non-toxic; IC50 (Cytochrome P450 2D6): > 50000 nM; IC50 (Cytochrome P450 2C9): > 50000 nM; Activity (Rattus norvegicus [2]): 178.6 g; Activity (Rattus norvegicus [3]): Toxic; EC50 [4]: 0.32 nM; IC50 (Cytochrome P450 1A2): > 50000 nM; AUC(0-inf) [5]: 3790 ng·h/mL; Emax [6]: 99%; half-life [7]: 12.3 h; Cmax [8]: 136 µM; Cmax [9]: 183 µM; bioavailability [10]: 73.2%; Activity (Mus musculus [11]): Active; Activity (Rattus norvegicus [12]): Non-toxic; Activity (Rattus norvegicus [13]): Active; EC50 [14]: 0.34 nM; EC50 [15]: 0.04 nM; Activity (Rattus norvegicus [16]): Active; bioavailability [17]: 54%; Vd [18]: 1.61 L/kg; clearance [19]: 0.947 mL/min/kg; EC50 [20]: > 10000 nM; half-life [21]: > 1 h; Kp at 48 h [22]: 1.9; IC50 (Mus musculus [23]): 101 nM; IC50 [24]: 1.88 nM; CL (Rattus norvegicus [25]): 3.45%; clearance [26]: 1.83 mL/min/kg; Activity (Mus musculus [27]): Active; Activity (Canis familiaris): Non-toxic; half-life [28]: > 1 h; EC50 [29]: 0.44 nM; Ratio [30]: 2; AUC(0-inf) [31]: 164000 ng·h/mL; AUC(0-inf) [32]: 10300 ng·h/mL; half-life [33]: > 1 h
